Holding throughout (format): cell-based
What all share (design): scale not given: the % may be the effect or the level left

Test [1] has as its target Autotaxin (Homo sapiens) (UniProt Q13822). Nature of the test: Activity of human autotaxin in human […] cells assessed as effect on enzyme-mediated of FS3 hydrolysis at 0.1 uM. The method in brief:
(§1)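 ATX source: serum-free conditioned medium from MDA-MB-435 cells (24-30 h), with 20% ethylene glycol added, concentrated ~10-fold and exchanged into 50 mM Tris pH 7.4. Assay: FS-3 substrate 1 μM final, fatty-acid-free BSA 30 μM, Tris pH 8 buffer with Mg2+, Ca2+, K+ and NaCl. Read fluorescence at ex 485/em 538 nm every 5 min. % inhibition vs vehicle at 1 h, after no-medium background subtraction; mean ± SD, ≥3 wells.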

For test [2] the target is unchanged. Nature of the test: Activity of human autotaxin in human […] cells assessed as effect on enzyme-mediated of FS3 hydrolysis at 1 uM. The method in brief:
as §1

The target is the same in test [3]. The test can be described thus: Activity of human autotaxin in human […] cells assessed as effect on enzyme-mediated of FS3 hydrolysis at 10 uM. An outline of the steps: as §1

On to `CCCCCCCCCCCCCCCCCCOC[C@@H](O)COP(=O)([O-])CCC[N+](C)(C)C`, for which the Activity came to 81% at Autotaxin (Homo sapiens) [1], 89% at Autotaxin (Homo sapiens) [2] and 76% at Autotaxin (Homo sapiens) [3].
For `CCCCCCCCCCOC[C@H](O)COP(=O)([O-])CCC[N+](C)(C)C` the same measures were 97%, 96% and 89%.
The like results for `CCCCCCCCCCCCCCOP(=O)([O-])OCC[N+](C)(C)C` were, in that order, 110%, 112% and 91%.
The like results for `CCCCCCCCCCCCCCCCOC[C@H](O)COP(=O)([O-])CCC[N+](C)(C)C` were, in that order, 82%, 86% and 76%.
Take `CCCCCCCCCCCCCCCCCCP(=O)([O-])OCC[N+](C)(C)C`: the Activity at Autotaxin (Homo sapiens) [1] came to 110%; on Autotaxin (Homo sapiens) [2], 96%; on Autotaxin (Homo sapiens) [3] it was 44%.
The like results for `CCCCCCCCCCCCOC[C@@H](O)COP(=O)([O-])CCC[N+](C)(C)C` were, in that order, 99%, 96% and 89%.
For `CCCCCCCCCCCCCCCCCCOP(=O)([O-])NCC[N+](C)(C)C` the same measures were 86%, 74% and 29%.
Take `CCCCCCCCC(=O)OC[C@@H](O)COP(=O)([O-])OCC[N+](C)(C)C`: the Activity at Autotaxin (Homo sapiens) [1] was 94%; at Autotaxin (Homo sapiens) [2], 81%; on Autotaxin (Homo sapiens) [3], 101%.
Turning to `CCCCCCCCCCOC[C@@H](O)COP(=O)([O-])CCC[N+](C)(C)C`, the Activity at Autotaxin (Homo sapiens) [1] is 101%; on Autotaxin (Homo sapiens) [2], 95%; on Autotaxin (Homo sapiens) [3], 103%.
The like results for `CCCCCCCCCCCCCCCCCCC(=O)OC[C@@H](O)COP(=O)([O-])OCC[N+](C)(C)C` were, in that order, 111%, 99% and 59%.
The like results for `CCCCCCCCCCCCCCOC[C@H](O)COP(=O)([O-])CCC[N+](C)(C)C` were, in that order, 97%, 95% and 80%.
The like results for `CCCCCCCCCCCCOC[C@H](O)COP(=O)([O-])CCC[N+](C)(C)C` were, in that order, 98%, 95% and 87%.
Consider `CCCCCCCCCCCCCCCCCCC(=O)OC[C@@H](O)COP(=O)(O)O`, for which the Activity at Autotaxin (Homo sapiens) [1] worked out at 89%; at Autotaxin (Homo sapiens) [2], 74%; on Autotaxin (Homo sapiens) [3] it was 36%.
For `CCCCCCCCCCCCCCCCC(=O)OC[C@@H](O)COP(=O)([O-])OCC[N+](C)(C)C` the same measures were 109%, 89% and 36%.
For `CCCCCCCCCCCCCCCCC(=O)OC[C@@H](O)COP(=O)(O)O` the same measures were 74%, 49% and 5%.
The like results for `CCCCCCC(=O)OC[C@@H](O)COP(=O)([O-])OCC[N+](C)(C)C` were, in that order, 104%, 100% and 97%.
As to `CCCCCCCCCCCCCCCCOP(=O)([O-])CCC[N+](C)(C)C`, the Activity at Autotaxin (Homo sapiens) [1] came to 97%; at Autotaxin (Homo sapiens) [2], 94%; at Autotaxin (Homo sapiens) [3], 91%.
Turning to `CCCCCCCCC/C=C/CCCCCCCC(=O)OC[C@@H](O)COP(=O)(O)O`, the Activity came to 90% on Autotaxin (Homo sapiens) [1], 23% at Autotaxin (Homo sapiens) [2] and 2% at Autotaxin (Homo sapiens) [3].
For `CCCCCCCCCCCCCCOP(=O)([O-])NCC[N+](C)(C)C` the same measures were 89%, 90% and 75%.
The like results for `CCCCCCCCCCCCCCCCCOC[C@@H](O)COP(=O)([O-])OCC[N+](C)(C)C` were, in that order, 100%, 89% and 49%.
For `CCCCCCCCC/C=C/CCCCCCCOP(=O)([O-])NCC[N+](C)(C)C` the same measures were 93%, 89% and 74%.
As to `CCCCCCCCCCCCCCCCCCOP(=O)([O-])OCC[N+](C)(C)C`, the Activity on Autotaxin (Homo sapiens) [1] came to 114%; at Autotaxin (Homo sapiens) [2], 116%; on Autotaxin (Homo sapiens) [3], 102%.
For `CCCCCCCC/C=C\CCCCCCCCOP(=O)(O)OCC[N+](C)(C)C` the same measures were 101%, 100% and 79%.
Turning to `CCCCCCCCCCCCC(=O)OC[C@@H](O)COP(=O)([O-])OCC[N+](C)(C)C`, the results for the Activity at Autotaxin (Homo sapiens) [1], on Autotaxin (Homo sapiens) [2] and on Autotaxin (Homo sapiens) [3] were 102%, 97% and 66%, respectively.
Consider `CCCCCCCCCCCCCCOP(=O)([O-])CCC[N+](C)(C)C`, for which the Activity turned out to be 94% on Autotaxin (Homo sapiens) [1], 90% on Autotaxin (Homo sapiens) [2] and 71% at Autotaxin (Homo sapiens) [3].
Turning to `CCCCCCCCCCCCCCCCOP(=O)([O-])NCC[N+](C)(C)C`, the Activity is 81% on Autotaxin (Homo sapiens) [1], 81% on Autotaxin (Homo sapiens) [2] and 77% on Autotaxin (Homo sapiens) [3].
Take `CCCCCCCC/C=C\CCCCCCCCOP(=O)([O-])OCC[N+](C)(C)C`: the Activity at Autotaxin (Homo sapiens) [1] was determined as 105%; on Autotaxin (Homo sapiens) [2] it was 59%; on Autotaxin (Homo sapiens) [3], 8%.
The like results for `CCCCCCCCCCC(=O)OC[C@@H](O)COP(=O)([O-])OCC[N+](C)(C)C` were, in that order, 101%, 101% and 85%.
The like results for `CCCCCCCCCCCCCCCCCCCOC[C@@H](O)COP(=O)([O-])OCC[N+](C)(C)C` were, in that order, 92%, 86% and 44%.
The like results for `CCCCCCCCC/C=C/CCCCCCCC(=O)OC[C@@H](O)COP(=O)([O-])OCC[N+](C)(C)C` were, in that order, 92%, 55% and 17%.
`CCCCCCCCCCCCCCC(=O)OC[C@@H](O)COP(=O)([O-])OCC[N+](C)(C)C`: the Activity is 72% at Autotaxin (Homo sapiens) [1], 80% on Autotaxin (Homo sapiens) [2] and 36% on Autotaxin (Homo sapiens) [3].
For `CCCCCCCCCCCCCCCCOP(=O)([O-])OCC[N+](C)(C)C` the same measures were 114%, 113% and 92%.
The like results for `CCCCCCCCCCCCCCOC[C@@H](O)COP(=O)([O-])CCC[N+](C)(C)C` were, in that order, 98%, 85% and 76%.
`CCCCCCCCCCCCCCCCOC[C@@H](O)COP(=O)([O-])CCC[N+](C)(C)C`: the Activity at Autotaxin (Homo sapiens) [1] is 83%; on Autotaxin (Homo sapiens) [2] it was 82%; at Autotaxin (Homo sapiens) [3], 72%.
As for `CCCCCCCCCCCCCCCCCCOC[C@H](O)COP(=O)([O-])CCC[N+](C)(C)C`, the Activity is 78% on Autotaxin (Homo sapiens) [1], 77% on Autotaxin (Homo sapiens) [2] and 68% on Autotaxin (Homo sapiens) [3].
